Results on 16 compounds are retold here after BindingDB's records for doi:10.1021/jm020820h (2002).

The structures appear in SMILES notation. pEC50: −log10 of the molar value.

The nature of experiment [1]: Effective concentration required to inhibit HIV-1 induced cytopathicity in CEM cell culture by 50%.
The nature of experiment [2]: Effective concentration required to inhibit HIV-1 induced cytopathicity in MT-4 cell culture by 50%.
Experiment [3] addresses T1, Reverse transcriptase/RNaseH (Human immunodeficiency virus 1, UniProt Q72547). Briefly: Effective concentration required to inhibit HIV-1 induced cytopathicity in CEM cell culture by 50%. In a few lines:
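CEM cells at 4 × 10⁵/mL infected with HIV-1 or HIV-2 at ~100 CCID₅₀ per mL, mixed 1:1 with compound dilutions. Giant cell formation scored microscopically after 4 days. EC₅₀ is the concentration inhibiting virus-induced cytopathicity by 50%.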
(In general: Damage to the host cells serves as the signal in cytopathic effect assays.)

Experiment [4] concerns the target T1, Reverse transcriptase/RNaseH. Briefly: Effective concentration required to inhibit HIV-1 induced cytopathicity in MT-4 cell culture by 50%. An outline of the steps: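 MT-4 cells at 3 × 10⁵/mL infected with HIV-1 or HIV-2 at ~100 CCID₅₀ per mL, mixed 1:1 with compound dilutions. Cytopathicity read by trypan blue dye exclusion after 5 days. EC₅₀ is the concentration giving 50% protection against the virus-induced loss of cell viability.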

In general, pEC50 refers to −log10 of the EC50, conventionally taken in molar units. For the compound `CNC1=C(C)S(=O)(=O)OC12C(CO[Si](C)(C)C(C)(C)C)OC(n1cc(C)c(=O)n(C)c1=O)C2O[Si](C)(C)C(C)(C)C` (configuration not stated), the values for the negative-log EC50 (pEC50) in experiment [1] and in experiment [2] were under 4.00 and under 3.60, respectively.

Consider `Cc1cn(C2OC(CO[Si](C)(C)C(C)(C)C)C3(OS(=O)(=O)C(c4ccccc4)=C3N)C2O[Si](C)(C)C(C)(C)C)c(=O)[nH]c1=O` (configuration not stated), for which the pEC50 is 5.60 in experiment [1] and 5.17 in experiment [2].

On to `CCOC(=O)CC=C1C(=N)C2(OS1(=O)=O)C(CO[Si](C)(C)C(C)(C)C)OC(n1cc(C)c(=O)[nH]c1=O)C2O[Si](C)(C)C(C)(C)C` (configuration not stated), for which the negative-log EC50 (pEC50) in experiment [3] is 5.46; in experiment [4], 5.00.

On to `Cc1cn(C2OC(CO[Si](C)(C)C(C)(C)C)C3(OS(=O)(=O)C(Br)=C3N)C2O[Si](C)(C)C(C)(C)C)c(=O)[nH]c1=O` (configuration not stated), for which the pEC50 in experiment [1] is 6.07; in experiment [2] it was 6.03.

Consider `COC(=O)CC=C1C(=N)C2(OS1(=O)=O)C(CO[Si](C)(C)C(C)(C)C)OC(n1cc(C)c(=O)[nH]c1=O)C2O[Si](C)(C)C(C)(C)C` (configuration not stated), for which the negative-log EC50 (pEC50) in experiment [3] was 5.52; in experiment [4] it was 5.43.

With `CC1=C(N)C2(OS1(=O)=O)C(CO[Si](C)(C)C(C)(C)C)OC(n1cc(C)c(=O)n(C)c1=O)C2O[Si](C)(C)C(C)(C)C` (configuration not stated), the pEC50 was 5.66 in experiment [1] and 6.60 in experiment [2].

For `CC=C1C(=N)C2(OS1(=O)=O)C(CO)OC(n1cc(C)c(=O)[nH]c1=O)C2O[Si](C)(C)C(C)(C)C` (configuration not stated), the pEC50 in experiment [3] was 4.82; in experiment [4], 4.64.

On to `Cc1cn([C@@H]2O[C@H](CO[Si](C)(C)C(C)(C)C)[C@@]3(OS(=O)(=O)C(=CCCO)C3=N)[C@H]2O[Si](C)(C)C(C)(C)C)c(=O)[nH]c1=O` [1-[(5R,6R,8R,9R)-4-amino-9-(tert-butyl-dimethyl-silanyloxy)-6-(tert-butyl-dimethyl-silanyloxymethyl)-3-(3-hydroxy-propenyl)-2,2-dioxo-1,7-dioxa-2lambda*6*-thia-spiro[4.4]non-3-en-8-yl]-5-methyl-1H-pyrimidine-2,4-dione], for which the pEC50 in experiment [4] is 5.18.

As for `Cc1cn(C2OC(CO[Si](C)(C)C(C)(C)C)C3(OS(=O)(=O)C(c4ccsc4)=C3N)C2O[Si](C)(C)C(C)(C)C)c(=O)n(C)c1=O` (configuration not stated), in experiment [2], the pEC50 was 5.64.

On to `Cc1cn([C@@H]2O[C@H](CO[Si](C)(C)C(C)(C)C)[C@@]3(OS(=O)(=O)C(I)=C3N)[C@H]2O[Si](C)(C)C(C)(C)C)c(=O)[nH]c1=O` [1-[(5R,6R,8R,9R)-4-amino-9-(tert-butyl-dimethyl-silanyloxy)-6-(tert-butyl-dimethyl-silanyloxymethyl)-3-iodo-2,2-dioxo-1,7-dioxa-2lambda*6*-thia-spiro[4.4]non-3-en-8-yl]-5-methyl-1H-pyrimidine-2,4-dione], for which the figures for the negative logarithm of the EC50 (pEC50) in experiment [1] and in experiment [2] were 7.22 and 6.92, respectively.

`Cc1cn(C2OC(CO[Si](C)(C)C(C)(C)C)C3(OS(=O)(=O)C(I)=C3N)C2O[Si](C)(C)C(C)(C)C)c(=O)n(C)c1=O` (configuration not stated) gave a pEC50 in experiment [2] of 6.96.

On to `Cc1cn(C2OC(CO[Si](C)(C)C(C)(C)C)C3(OS(=O)(=O)C(=CCCO)C3=N)C2O[Si](C)(C)C(C)(C)C)c(=O)n(C)c1=O` (configuration not stated), for which the values for the pEC50 in experiment [3] and in experiment [4] were 5.55 and 5.23, respectively.

With `CC=C1C(=N)C2(OS1(=O)=O)C(CO[Si](C)(C)C(C)(C)C)OC(n1cc(C)c(=O)[nH]c1=O)C2O[Si](C)(C)C(C)(C)C` (configuration not stated), the pEC50 in experiment [3] is 5.40; in experiment [4], 5.49.

Turning to `COC(=O)CC=C1C(=N)C2(OS1(=O)=O)C(CO[Si](C)(C)C(C)(C)C)OC(n1cc(C)c(=O)n(C)c1=O)C2O[Si](C)(C)C(C)(C)C` (configuration not stated), the values for the pEC50 in experiment [3] and in experiment [4] were 6.01 and 5.54, respectively.

As to `Cc1cn(C2OC(CO[Si](C)(C)C(C)(C)C)C3(OS(=O)(=O)C(c4ccccc4)=C3N)C2O[Si](C)(C)C(C)(C)C)c(=O)n(C)c1=O` (configuration not stated), in experiment [2], the pEC50 is 5.77.

As to `Cc1cn(C2OC(CO[Si](C)(C)C(C)(C)C)C3(OS(=O)(=O)C=C3N)C2O[Si](C)(C)C(C)(C)C)c(=O)n(C)c1=O` (configuration not stated), the pEC50 in experiment [1] is 7.40.
